In the EternaBench riboswitch data:

Tested on: MS2 coat protein
Assay: apparent Kd, MS2 coat protein; higher = weaker binding; RNA-MaP array; FMN 200 µM where present
Summary of the method: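 On Illumina sequencing-chip clusters, designs were transcribed by stalled E. coli RNA polymerase and titrated with SNAP-549-labelled MS2 coat protein (0.7 or 1.5 nM, doubling to 3 µM), without and then with constant ligand, in 100 mM Tris-HCl pH 7.5, 80 mM KCl, 4 mM MgCl2, BSA, DTT, yeast tRNA and Tween-20. Apparent Kd is the median of filtered per-cluster curve fits to green signal normalised to red-channel RNA signal and control-cluster median Fmax.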

[1] = designed as: OFF switch for flavin mononucleotide, no ligand
[2] = ligand present: flavin mononucleotide, designed as: OFF switch for flavin mononucleotide
[3] = designed as: ON switch for flavin mononucleotide, no ligand
[4] = ligand present: flavin mononucleotide, designed as: ON switch for flavin mononucleotide

Sequence	apparent Kd [1]	apparent Kd [2]	apparent Kd [3]	apparent Kd [4]
CCAGGCUUCGAGAAGGACAUGAGGAUCACCCAUGUGCGUGUGAAGCAGCCGUGAGGCUGCAUCAUGUAGGAUAUCGGAGUCUGA	71.8 nM	396 nM	–	–
AAACAUGUCCGAGGAUAUCUGGAAACAUUUCCAAGAGAAGGCGGACAUGAGGAUCACCCAUGUCUCUCCUCAUCAAAUCCGAGU	9.24 nM	89.3 nM	–	–
CCUUUUGUAUAAGGAUAUGUAACAAGGCGUAGGUGGGUAGGACUUGCGCUUACAGAAGGUAUACAUGAGGAUCACCCAUGUCGA	32.4 nM	240 nM	–	–
UGCGUACAAGCGGACAUGAGGAUCACCCAUGUAUUGUUAUGCGAGGAUAUCGGGAAGCAGGAUUCCGAGAAGGUGCGGUGAGCC	–	–	19.2 nM	17.7 nM
CACUGCAAUGUAGGAUAUCGACUGGAUAACAGUCGAGAAGGACAUGAGGAUCACCCAUGUACUAUGAGUGAAUAAUAAGCAGUG	89 nM	950 nM	–	–
UUAAUUAUACAAGGAUAUCUAUUGUAGUUUCGACUUACAUGAGGAUCACCCAUGUUUUUAUGUUUAGAGAAGGUGUAUUUUCAG	–	–	104 nM	77.3 nM
ACAUGAGGAUCACCCAUGUAAUGAUGGGUACUAUAUUAUUCGUAGGAUAUCGUUGUUAGUUUGUUCGAGAAGGACGUUUGCCUU	1220 nM	1200 nM	–	–
CGUAGGAUCCAGAAGGCAUGAAACAUGAGGAUCACCCAUGUCAAAGACAUGAGGAUAUGGAUCCUACGAAAAGUGCGAAAGCAC	–	–	4.1 nM	3.15 nM
GGUGCGAUGUAGAAGGCAGAUCUGAUUCAGAUCUGAGGAUAUACAUGAGGAUCACCCAUGUAAAGGCACCGCACGAGAGUGCAA	7.12 nM	11.3 nM	–	–
GAGCGAAAGCUCAAUGUCGAUAGCAGAAGGACAUGAAAAUACAUGAAAACAUGAGGAUCACCCAUGUAGGAUAUGCUAUCGACU	8.75 nM	89.4 nM	–	–
GACUGAUUGUAGAAGGUACUUAAUACUCAUGUAACAUGAGGAUCACCCAUGUAUCACCCAUAUUGUAAGGAUAUACAUAUCUCA	–	–	337 nM	167 nM
UUGUUUUUUGAGGAUAUGCGACGUUUUUUCGUCGUAGAAGGCGAUACAUGAGGAUCACCCAUGUUUAUGGGCAU	124 nM	169 nM	–	–
CCGCCCUGAGGAUAUCCACCCUCAUACAUGAGGAUCACCCAUGUUCACCCUUGGGUUCCCGGAGAAGGCAGCUUUC	347 nM	393 nM	–	–
UUUUUACAUGAGGAUCACCCAUGUCAGGAUAUGGUUAUAUUUUAUUAUUUUAUUUUUUCCAGAAGGGACUAUUA	343 nM	162 nM	–	–
ACUGACAUGAGGAUCACCCAUGUCUUGAAUAGGUCAAAUUCACAGGAUAUGCGCUAGGACAGGGUGCAGAAGGGUGAUGCAAUG	–	–	45.4 nM	12.1 nM
UUUUAGAGAGGAUAUAUAAAGUGAAACAUGAGGAUCACCCAUGUAAUUUUAUGGAUGUAAAUAGAAGGCUCAUUUA	33.3 nM	28.6 nM	–	–
UCUAGACAUGAGGAUCACCCAUGUGAGGAUAUGAUGCGAUCGUCGAAAGACGAUAGCAUCAGAAGGCACGUAUG	65.1 nM	113 nM	–	–
GUAGAACAUGAGGAUCACCCAUGUGAAGACGCAUGAGGAUAUAUCCGUACCUAGCAUACGAUAGAAGGCAUGAUAC	–	–	113 nM	49.7 nM
GGUCCACAUGAGGAUCACCCAUGUUAGGAUAUCUCGUCCGAGCAGUUAUGGGCCGGGCAGAGAAGGAAUGUGAA	30.3 nM	26.6 nM	–	–
UAAUUGUGAGGAUAUUCGUAGUUCACGGAGACGUGAAUUACGGAGAAGGCACAUGAGGAUCACCCAUGUUCCUU	17.8 nM	84.8 nM	–	–
GUCAGCUCGUGAGGAUAUACAUGUGCUGGAGACAGCAUUAAAUAAUUCACAUGAGGAUCACCCAUGUAGAAGGCACGAGCUGAU	17.8 nM	38.8 nM	–	–

Sequence	apparent Kd [1]	apparent Kd [2]	apparent Kd [3]	apparent Kd [4]
AUUAUGACCGAGUUAUACUUCUAAACAUGAGGAUCACCCAUGUAGGAUAUCAGCACGAUAAGUGCUGAGAAGGACAUCUCGGUC	13.7 nM	14.6 nM	–	–
UUUUAACAUGAGGAUCACCCAUGUGAGGAUAUCGAUUUUUAUAUUAAUAUUAAUAAAACGAGAAGGCACAUUUU	123 nM	79.3 nM	–	–
GACAAUCUAUCUGAGGAUAUCAUGAAAAAAACAUGAGGAUCACCCAUGUGCAGGAAAACUGCAUAUGAGAAGGCAGAUAGAUUGC	–	–	678 nM	27.4 nM
UAAAAGACUAGCAAAUAAGUUCCACAUGAGGAUCACCCAUGUCAGGAUAUGAGCAGCAAAGCUGCUCAGAAGGGACAGCUAGUC	5.53 nM	6.99 nM	–	–
UGCUUCGUGUAAGGAUAUGCUGCCGUUUCGGCUGCAGAAGGUACUAUAAUACAUGAGGAUCACCCAUGUCUCUCGCUUUGCGGG	–	–	55.9 nM	26.6 nM
UUAAUUAUACAAGGAUAUCUAUUGUAAUUUCGUCUUACAUGAGGAUCACCCAUGUUAAUAUUUUUAGAGAAGGUGUAUUUUCAG	–	–	113 nM	63.7 nM
UGAUAGGACAGAGGAUAUACGUAUAAAUAUCCUCACAUGAGGAUCACCCAUGUAGAAGGCUGUCCUAUCUAAGUCGGAAACGAC	15.6 nM	317 nM	–	–
GCCUCACAUGAGGAUCACCCAUGUCAGGAUAUCUAAGGCGAAGUGCAAGCACCUCGUGAGAGAAGGGACGUCAA	23.2 nM	47.6 nM	–	–
UUAUGCUGAGAGAAGGUUCAAACUACAUAUUGCACACAUGAGGAUCACCCAUGUUGGUGAAUAAGAAAGGAUAUUUUACUGUAU	20.1 nM	16.9 nM	–	–
UUAUUAUAUGUAGGAUAUGCAUAUUAUUAUUAUGCAGAAGGACAUGAGGAUCACCCAUGUAUAUUAUUAUUAUAUGUUAUAUAU	25.5 nM	36.9 nM	–	–
AACAGGUCAGGAUAUACAUGAGGAUCACCCAUGUAACAAGCGGAGGCGACUUCUCAAGGUAGAAGGGAUCUCCG	19.8 nM	18.9 nM	–	–
ACCGUAUGAACAUGAGGAUCACCCAUGUAUCCGAAAGGGAAUGAGGAUAUCGAUAGCAAAGCUAUCGAGAAGGCAUGGGACGGU	–	–	460 nM	434 nM
GGACGUCACAUUAACAUGAGGAUCACCCAUGUCUAUAGACAUGAGGAUAUGGAUCCUAAUUGGAUCCAGAAGGCAUGGACGUCC	–	–	787 nM	46.3 nM
UCAAGAAGGCAGAAGGGUCCUCACAUGAGGAUCACCCAUGUAGAUAUGGAUAGGAUAUGUCUAGAGAAGUGUUGCUCUAAGGGU	–	–	1050 nM	159 nM
GUAGCUAUCGGAGGAUAUUCAUACCGGAAACGGACAUGAGGAUCACCCAUGUGGCGAAAGCCAUGGGAGAAGGCCGAUAGCUAC	–	–	606 nM	131 nM
GCCGAUUAAGUCAGGAUAUACCUAUGGAUACAUAGGUAGAAGGGACAUGAGGAUCACCCAUGUUCCUCUACGGC	12.9 nM	25.8 nM	–	–
ACAUCGACAGGAUAUACGUGAGUGGAAAAAGUAUGUCCACUACAUGAGGAUCACCCAUGUAGAAGGGUCGAUGA	16.2 nM	15 nM	–	–
CAAACGUGAGGAUAUACAUGAGGAUCACCCAUGUGCUCCUCUAAACUGAAGAAGUAAUGUAGAAGGCACGUUUG	39.2 nM	17.7 nM	–	–
AGCGAACAGGCUAACAUGAGGAUCACCCAUGUGGACUCAUGGUAGGAUAUCGGGAAGGAGGAAACCGAGAAGGGCCGGUGAGCG	–	–	150 nM	70.8 nM
GGGUGCUCACCGCCUUAACAUGAGGAUCACCCAUGUGGAGUGCAGGAUAUACGUCUCUAUCAUACGUAGAAGGGCACCGCGCAG	5.45 nM	5.9 nM	–	–
CCAUACAUGAGGAUCACCCAUGACAUGAGGAUCACCCAUGUGCAGGAUAUACGUGAUAUAAUAUAGUAGAAGGGCAGACCAAAA	75.7 nM	85.2 nM	–	–
